Experiments:
[1] = test system: Rattus norvegicus; assay: Oral diuretic activity was evaluated by measuring Na+ excretion in Rat at 9 mg/kg […] ( 0 - 5 hr); format: ADME, organism-based, Urine; design: dose 9 mg/kg
How it was run: (§1)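 Female Charles-River rats (150–170 g) were kept overnight on a sugar diet with water ad libitum. Compound was dissolved in DMF, then diluted with water containing Tween 80 (3 drops/100 mL) to a final 4% DMF, and given po in 5.0 mL. Rats were housed three per metabolism cage. Urine from 0–5 h was analysed for Na+, K+ and Cl−, with concurrent placebo controls. Values are mequiv × 100 per cage, geometric mean of three cages per dose.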

[2] = test system: Canis familiaris; assay: Oral diuretic activity was evaluated by measuring Na+ excretion in dog at 1 mg/kg after ip administration ( 0 - 6 hr); format: ADME, organism-based, Canis lupus familiaris, Urine; design: dose 1 mg/kg, route intraperitoneal; settings: in vivo
How it was run: (§2)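 Spontaneous urine was pooled with bladder urine collected by catheterization at 6 h. Volume was measured and Na+, K+ and Cl− were determined by standard methods. Values are geometric means.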

[3] = test system: Canis familiaris; assay: Oral diuretic activity was evaluated by measuring Na+ excretion in dog at 2 mg/kg after […] ( 0 - 6 hr); format: ADME, organism-based, Canis lupus familiaris, Urine; design: dose 2 mg/kg; settings: in vivo
How it was run: (§3)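 Dogs; spontaneous urine was pooled with bladder urine drained by catheter at the end of 6 h. Urine volume was measured, and aliquots were assayed for Na+, K+ and Cl− by standard methods. Values are geometric means, expressed as mequiv over 0–6 h.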

[4] = test system: Canis familiaris; assay: Oral diuretic activity was evaluated by measuring K+ excretion in dog at 5 mg/kg after ip administration ( 0 - 6 hr); format: ADME, organism-based, Canis lupus familiaris, Urine; design: dose 5 mg/kg, route intraperitoneal; settings: in vivo; how it was run: as §2
[5] = test system: Rattus norvegicus; assay: Oral diuretic activity was evaluated by measuring Na+ excretion in Rat at 27 mg/kg […] ( 0 - 5 hr); format: ADME, organism-based, Urine; design: dose 27 mg/kg; how it was run: as §1
[6] = test system: Rattus norvegicus; assay: Oral diuretic activity was evaluated by measuring Na+ excretion in Rat at 3 mg/kg […] ( 0 - 5 hr); format: ADME, organism-based, Urine; design: dose 3 mg/kg; how it was run: as §1
[7] = test system: Canis familiaris; assay: Oral diuretic activity was evaluated by measuring Na+ excretion in dog at 5 mg/kg after […] ( 0 - 6 hr); format: ADME, organism-based, Canis lupus familiaris, Urine; design: dose 5 mg/kg; settings: in vivo; how it was run: as §3
[8] = test system: Canis familiaris; assay: Compound administered intravenously at a dose of 5 mg/kg was evaluated for salidiuretic activity measured as sodium ion excretion in Dog; format: ADME, organism-based, Canis lupus familiaris, Urine; design: dose 5 mg/kg, route intravenous; settings: in vivo, iv
How it was run: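 Conditioned female mongrel dogs, postabsorptive, water-loaded (500 mL po) 1 h before sodium pentobarbital anesthesia (30 mg/kg iv). Bladder catheter; creatinine 4 g sc; phosphate–mannitol buffer pH 7.4 infused (3.0 mL/min) throughout. […] Urine Na+ measured; response scored 0–6.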

[9] = test system: Canis familiaris; assay: Oral diuretic activity was evaluated by measuring K+ excretion in dog at 2 mg/kg after ip administration ( 0 - 6 hr); format: ADME, organism-based, Canis lupus familiaris, Urine; design: route intraperitoneal, dose 2 mg/kg; settings: in vivo; how it was run: as §2
[10] = test system: Rattus norvegicus; assay: Oral diuretic activity was evaluated by measuring K+ excretion in Rat at 3 mg/kg […] ( 0 - 5 hr); format: ADME, organism-based, Urine; design: dose 3 mg/kg
How it was run: (§4)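 Female Charles-River rats (150–170 g) were kept overnight on a sugar diet with water ad libitum. Test substance was dissolved in DMF and diluted with water containing Tween 80 to a final 4% DMF vehicle, then given po in 5.0 mL. Rats were housed three per metabolism cage, and 0–5 h urine was assayed for Na⁺, K⁺ and Cl⁻ alongside concurrent placebo groups. Values are mequiv × 100 per cage, geometric means of three cages per dose.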

[11] = test system: Rattus norvegicus; assay: Oral diuretic activity was evaluated by measuring K+ excretion in Rat at 81 mg/kg […] ( 0 - 5 hr); format: ADME, organism-based, Urine; design: dose 81 mg/kg; how it was run: as §4
[12] = test system: Rattus norvegicus; assay: Oral diuretic activity was evaluated by measuring K+ excretion in Rat at 9 mg/kg after […] ( 0 - 5 hr); format: ADME, organism-based, Urine; design: dose 9 mg/kg; settings: in vivo; how it was run: as §4
[13] = test system: Canis familiaris; assay: Oral diuretic activity was evaluated by measuring K+ excretion in dog at 1 mg/kg after […] ( 0 - 6 hr); format: ADME, organism-based, Canis lupus familiaris, Urine; design: dose 1 mg/kg; settings: in vivo; how it was run: as §2
[14] = test system: Rattus norvegicus; assay: Evaluated for salidiuretic activity measured as sodium ion excretion in Rat, administered orally at a dose of 50 mg/kg; format: functional, Urine; design: unit not given beside the values; settings: route oral
How it was run: (§5)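 Female Charles-River rats (150–170 g), overnight on sugar diet with water ad libitum. Compound dissolved in DMF, diluted with water containing Tween 80 (final 4% DMF), given po in 5.0 mL; concurrent vehicle placebo. Three rats per metabolism cage; 0–5 h urine analysed for Na+, K+, Cl-. Values: mequiv × 100 per cage, geometric means of three cages per dose; scored 0–6 by Na+.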

[15] = Compound administered orally at a dose of 5 mg/kg was evaluated for salidiuretic activity measured as sodium ion excretion in Rat; format: organism-based; design: dose 5 mg/kg; settings: Urine; how it was run: as §5
[16] = test system: Canis familiaris; assay: Oral diuretic activity was evaluated by measuring Cl- excretion in dog at 5 mg/kg after […] ( 0 - 6 hr); format: ADME, organism-based, Canis lupus familiaris, Urine; design: dose 5 mg/kg, route intraperitoneal; settings: in vivo
[17] = Evaluated for salidiuretic activity measured as sodium ion excretion in Rat, administered orally at a dose of 16.5 mg/kg; format: organism-based; design: dose 16.5 mg/kg; settings: Urine; how it was run: as §5
[18] = test system: Rattus norvegicus; assay: Oral diuretic activity was evaluated by measuring Cl- excretion in Rat at 27 mg/kg after […] ( 0 - 5 hr); format: ADME, organism-based, Urine; design: dose 27 mg/kg, route intraperitoneal; settings: in vivo
[19] = test system: Canis familiaris; assay: Oral diuretic activity was evaluated by measuring Cl- excretion in dog at 2 mg/kg after […] ( 0 - 6 hr); format: ADME, organism-based, Canis lupus familiaris, Urine; design: dose 2 mg/kg, route intraperitoneal; settings: in vivo
[20] = test system: Rattus norvegicus; assay: Oral diuretic activity was evaluated by measuring Cl- excretion in Rat at 3 mg/kg after […] ( 0 - 5 hr); format: ADME, organism-based, Urine; design: dose 3 mg/kg, route intraperitoneal; settings: in vivo
[21] = test system: Rattus norvegicus; assay: Oral diuretic activity was evaluated by measuring Cl- excretion in Rat at 9 mg/kg […] ( 0 - 5 hr); format: ADME, organism-based, Urine; design: dose 9 mg/kg; settings: in vivo; how it was run: as §4
[22] = test system: Canis familiaris; assay: Oral diuretic activity was evaluated by measuring Cl- excretion in dog at 1 mg/kg after […] ( 0 - 6 hr); format: ADME, organism-based, Canis lupus familiaris, Urine; design: dose 1 mg/kg, route intraperitoneal; settings: in vivo
[23] = organism: Rattus norvegicus; assay: Time taken for the decrease in arterial pressure was measured; format: functional, Artery
[24] = test system: Rattus norvegicus; assay: Maximum fall in mean arterial blood pressure was measured in SH rats when compound was administered at 20 mg/kg perorally; format: functional; settings: route oral
[25] = test system: Rattus norvegicus; assay: Maximum fall in mean arterial blood pressure was measured in SH rats when compound was administered at 40 mg/kg perorally; format: functional; settings: route oral
[26] = test system: Rattus norvegicus; assay: Oral diuretic activity was evaluated by measuring K+ excretion in Rat at 27 mg/kg after po administration ( 0 - 5 hr); settings: in vivo
[27] = test system: Rattus norvegicus; assay: Oral diuretic activity was evaluated by measuring Cl- excretion in Rat at 81 mg/kg after po administration ( 0 - 5 hr); settings: in vivo
[28] = test system: Rattus norvegicus; assay: Compound administered orally at a dose of 1 mg/kg was evaluated for salidiuretic activity measured as sodium ion excretion in Rat; settings: in vivo, po

**Q.** Which Diuretic activity [1] does the source give for `CC(C)(C)c1cc(Cl)c(O)c(CN)c1.Cl` here?
**A.** 2.68

**Q.** And the Diuretic activity [2]?
**A.** 28.38

**Q.** What about the Diuretic activity [3] of the same compound?
**A.** 40.38

**Q.** What about the Diuretic activity [4] of the same compound?
**A.** 10.38

**Q.** And the Diuretic activity [5]?
**A.** 3.16

**Q.** And the Diuretic activity [6]?
**A.** 1.75

**Q.** And the Diuretic activity [7]?
**A.** 43.13

**Q.** And the Diuretic activity [8]?
**A.** > 900

**Q.** What about the Diuretic activity [9] of the same compound?
**A.** 9.13

**Q.** And the Diuretic activity [10]?
**A.** 0.52

**Q.** And the Diuretic activity [11]?
**A.** 0.9

**Q.** And the Diuretic activity [12]?
**A.** 0.71

**Q.** And the Diuretic activity [13]?
**A.** 6.5

**Q.** And the Diuretic activity [14]?
**A.** 3.9

**Q.** What about the Diuretic activity [15] of the same compound?
**A.** 3.6

**Q.** What about the Diuretic activity [16] of the same compound?
**A.** 54.25

**Q.** And the Diuretic activity [17]?
**A.** 4.2

**Q.** And the Diuretic activity [18]?
**A.** 4.31

**Q.** What about the Diuretic activity [19] of the same compound?
**A.** 51.63

**Q.** And the Diuretic activity [20]?
**A.** 2.4

**Q.** And the Diuretic activity [21]?
**A.** 3.7

**Q.** And the Diuretic activity [22]?
**A.** 38.25

**Q.** What about the Duration [23] of the same compound?
**A.** 24 h

**Q.** What about the MAP [24] of the same compound?
**A.** 9 mmHg

**Q.** What about the MAP [25] of the same compound?
**A.** 35 mmHg

**Q.** And the Diuretic activity [26]?
**A.** 0.94

**Q.** And the Diuretic activity [27]?
**A.** 4.87

**Q.** And the Diuretic activity [28]?
**A.** 2.1

Source: ChEMBL document CHEMBL1121573, “2-(Aminomethyl)phenols, a new class of saluretic agents. 1. Effects of nuclear substitution” (J Med Chem, 1980)
